Test results reported in ChEMBL document CHEMBL1147419, “Inhibition of estrone sulfatase (ES) by alkyl and cycloalkyl ester derivatives of 4-[(aminosulfonyl)oxy] benzoic acid” (Bioorg Med Chem Lett, 2004).

Key:
[1] = Partition coefficient (logP); format: physicochemical; conditions: octanol/water
[2] = pKa value was determined; format: physicochemical
Outline: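 The starting phenols' pKa was measured spectroscopically from the change in phenolic UV absorption under acidic (pH 2), pH 9 and basic (pH 11) conditions.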

Steryl-sulfatase = molecular target: T1, Steryl-sulfatase (Homo sapiens, UniProt P08842); test: Inhibition of estrone sulfatase
T1 sequence (P08842 whole entry): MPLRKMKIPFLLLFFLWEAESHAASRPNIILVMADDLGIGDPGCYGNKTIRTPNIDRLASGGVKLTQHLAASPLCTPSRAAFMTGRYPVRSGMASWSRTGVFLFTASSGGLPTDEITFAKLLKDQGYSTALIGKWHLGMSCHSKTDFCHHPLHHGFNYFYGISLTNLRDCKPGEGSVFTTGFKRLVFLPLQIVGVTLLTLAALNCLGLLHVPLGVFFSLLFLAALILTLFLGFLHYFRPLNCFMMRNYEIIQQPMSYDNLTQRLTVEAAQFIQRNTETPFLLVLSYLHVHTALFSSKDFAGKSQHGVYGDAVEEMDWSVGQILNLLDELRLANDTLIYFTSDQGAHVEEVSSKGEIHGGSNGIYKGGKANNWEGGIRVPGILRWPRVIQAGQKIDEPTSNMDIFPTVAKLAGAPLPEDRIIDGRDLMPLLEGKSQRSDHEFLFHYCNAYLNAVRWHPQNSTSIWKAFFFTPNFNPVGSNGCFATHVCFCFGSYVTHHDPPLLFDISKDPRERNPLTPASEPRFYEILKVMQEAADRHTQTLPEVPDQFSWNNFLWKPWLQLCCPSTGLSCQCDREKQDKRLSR

[3] = molecular target: T2, Steryl-sulfatase (Homo sapiens) (UniProt P08842); test: Inhibitory activity against estrone sulfatase at 20 uM (initial screening)
T2 sequence (whole entry): T1 sequence (P08842 whole entry)
Outline: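 Placental microsomes, diluted to 115 µg/mL in 0.05 M Tris-HCl pH 7.2 and pre-warmed 5 min at 37 °C, incubated 20 min at 37 °C with ³H-estrone sulfate (20 µM/tube, 300,000 dpm). Inhibitors were added in ethanol, then dried under nitrogen. Toluene quench, then toluene-phase radioactivity counted by scintillation. Triplicates, uninhibited controls, boiled-microsome blanks.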

[4] = molecular target: T2, Steryl-sulfatase (Homo sapiens); conditions: 0.25 uM

Row | Structure (SMILES) | logP [1] | pKa [2] | IC50 (Steryl-sulfatase) [nM] | inhibition [3] [%] | inhibition [4] [%]
1 | CCCCCCCCCCOC(=O)c1ccc(OS(N)(=O)=O)cc1 | 5.08 | 8.09 | – | – | –
2 | CCCCCCCOC(=O)c1ccc(OS(N)(=O)=O)cc1 | 3.89 | – | – | – | –
3 | Cc1cc(=O)oc2cc(OS(N)(=O)=O)ccc12 | 1.6 | 8 | 13800 | – | –
4 | C[C@]12CC[C@@H]3c4ccc(OS(N)(=O)=O)cc4CCC3[C@@H]1CCC2=O (single isomer, unassigned) [EMATE] | 3.8 | 8.37 | – | – | –
5 | CCCCCCCCOC(=O)c1ccc(OS(N)(=O)=O)cc1 | 4.29 | 8.09 | – | – | –
6 | NS(=O)(=O)Oc1ccc(C(=O)OC2CCCC2)cc1 | 2.68 | 8.73 | 9300 | 62 | –
7 | NS(=O)(=O)Oc1ccc(C(=O)OC2CCCCCC2)cc1 | 3.47 | 8.88 | 500 | 87 | –
8 | COC(=O)c1ccc(OS(N)(=O)=O)cc1 | 1.49 | – | – | – | –
9 | NS(=O)(=O)Oc1ccc(C(=O)OC2CCCCC2)cc1 | 3.08 | 8.81 | 1700 | 84 | –
10 | NS(=O)(=O)Oc1ccc(C(=O)OC2CCCCCCC2)cc1 | 3.87 | 8.09 | 170 | 82 | –
11 | CCCCCOC(=O)c1ccc(OS(N)(=O)=O)cc1 | 3.1 | – | – | – | –
12 | CCCCCCOC(=O)c1ccc(OS(N)(=O)=O)cc1 | 3.49 | – | – | – | –
13 | CCCCOC(=O)c1ccc(OS(N)(=O)=O)cc1 | 2.7 | – | – | – | –
14 | CCOC(=O)c1ccc(OS(N)(=O)=O)cc1 | 1.84 | – | – | – | –
15 | NS(=O)(=O)Oc1ccc2c3c(c(=O)oc2c1)CCCCC3 [IROSUSTAT] | 2.65 | 8.27 | – | – | 56
16 | CCCOC(=O)c1ccc(OS(N)(=O)=O)cc1 | 2.3 | – | – | – | –
17 | CCCCCCCCCOC(=O)c1ccc(OS(N)(=O)=O)cc1 | 4.68 | 8.39 | – | – | –
